Experimental data published in ChEMBL document CHEMBL4842319, “Synthesis of alkynylated 1,2,4-oxadiazole/1,2,3-1H-triazole glycoconjugates: Discovering new compounds for use in chemotherapy against lung carcinoma and Mycobacterium tuberculosis” (Eur J Med Chem, 2021).
Converted amounts (≈) assume the structure as drawn.

Experiments:
[1] = tested on: NCI-H460; experiment: Cytotoxicity against human NCI-H460 cells assessed as inhibition of cell proliferation at 25 uM incubated for 72 hrs by MTT assay relative to control; type: functional; design: scale not given: the % may be the effect or the level left
Outline: (§1)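 Tumor lines from NCI. PC-3, HCT-116 and NCIH-460 were grown in RPMI 1640; SKMEL-103 and AGP-01 in DMEM; all with 10% FBS at 37 °C, 5% CO2. Seeding was 0.3×10⁶ cells/mL for SKMEL-103 and AGP-01, 0.1×10⁶ for PC-3 and NCIH-460, and 0.7×10⁵ for HCT-116. Cells were exposed to compound at 25 µM for 72 h. Cells were centrifuged, 1% MTT added for 3 h, formazan dissolved in DMSO and read at 570 nm.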

[2] = Cytotoxicity against human AGP01 cells assessed as inhibition of cell proliferation at 25 uM incubated for 72 hrs by MTT assay relative to control; type: functional; design: scale not given: the % may be the effect or the level left; outline: as §1
[3] = tested on: SK-MEL-103; experiment: Cytotoxicity against human SK-MEL-103 cells assessed as inhibition of cell proliferation at 25 uM incubated for 72 hrs by MTT assay relative to control; type: functional; design: scale not given: the % may be the effect or the level left; outline: as §1
[4] = tested on: PC-3; experiment: Cytotoxicity against human PC-3 cells assessed as inhibition of cell proliferation at 25 uM incubated for 72 hrs by MTT assay relative to control; type: functional; design: scale not given: the % may be the effect or the level left; outline: as §1
[5] = tested on: HCT-116; experiment: Cytotoxicity against human HCT-116 cells assessed as inhibition of cell proliferation at 25 uM incubated for 72 hrs by MTT assay relative to control; type: functional; design: scale not given: the % may be the effect or the level left; outline: as §1
[6] = tested on: Mycobacterium tuberculosis; experiment: Antimycobacterial activity against Mycobacterium tuberculosis H37Ra ATCC 25177 assessed as inhibition of bacterial growth incubated for 9 days by resazurin microtiter assay; type: functional; settings: H37Ra ATCC 25177, 216 h, time 9 day
Outline: (§2)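 REMA broth microdilution in 7H9-S medium, run in duplicate. Test compounds were serially two-fold diluted on the plate from 64 to 0.5 µg/mL. Inoculum taken from fresh Löwenstein-Jensen culture, adjusted to McFarland no. 1 and diluted 1:20. Plates were sealed and incubated at 37 °C in normal atmosphere for 9 days, then resazurin was added. Rifampicin and ethambutol served as standards. MIC reported in µg/mL.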

[7] = tested on: Mycobacterium tuberculosis; experiment: Antimycobacterial activity against Mycobacterium tuberculosis H37Rv ATCC 27294 assessed as inhibition of bacterial growth incubated for 9 days by resazurin microtiter assay; type: functional; settings: H37Rv ATCC 27294, 216 h, time 9 day; outline: as §2
[8] = Cytotoxicity against mouse RAW264.7 cells assessed as reduction in cell viability incubated for 48 hrs by MTT assay; type: cell-based
Outline: (§3)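 RAW 264.7 macrophages and HepG2 cells were cultured in DMEM at 37 °C, 5% CO2. For the assay, 10⁵ cells/well were preincubated for 24 h, then exposed to compounds at […] for 48 h, in duplicate. MTT (5 mg/mL in PBS) was added for 2 h and absorbance read at 570 nm. Untreated wells served as the negative control. CC50 obtained by regression analysis.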

[9] = Cytotoxicity against human HepG2 cells assessed as reduction in cell viability incubated for 48 hrs by MTT assay; type: cell-based; outline: as §3
[10] = Selectivity index, ratio of CC50 for mouse RAW264.7 cells to MIC for antimycobacterial activity against Mycobacterium tuberculosis H37Rv ATCC 27294; type: toxicity; settings: read-out: Selectivity Index
[11] = Selectivity index, ratio of CC50 for human HepG2 cells to MIC for antimycobacterial activity against Mycobacterium tuberculosis H37Rv ATCC 27294; type: toxicity; settings: read-out: Selectivity Index

SMILES | Activity [1] [%] | Activity [2] [%] | Activity [3] [%] | Activity [4] [%] | Activity [5] [%] | MIC [6] [µg/mL] | MIC [7] [µg/mL] | CC50 at 48 h [8] [µg/mL] | CC50 at 48 h [9] [µg/mL] | selectivity ratio [10] | selectivity ratio [11]
O=[N+]([O-])c1ccc(-c2noc(NC3CCCCC3)n2)cc1 | 10.4 | 53.2 | 50.7 | 20.3 | – | – | – | – | – | – | –
O=[N+]([O-])c1cccc(-c2noc(NC3CCCCC3)n2)c1 | – | 11.6 | 32 | 9.9 | 14.1 | – | – | – | – | – | –
CC(=O)OC[C@H]1O[C@H](OC[C@@H](CN=[N+]=[N-])OC(C)=O)C=C[C@@H]1OC(C)=O | – | – | – | – | – | ≥ 64 | ≥ 64 | 106 (≈ 286 µM) | > 200 | < 1.66 | –
CC(=O)OC[C@H]1O[C@H](OC[C@H](Cn2cc(COc3ccc(-c4noc(C)n4)cc3)nn2)OC(C)=O)C=C[C@@H]1OC(C)=O | – | – | – | – | – | ≥ 64 | ≥ 64 | 112 (≈ 191 µM) | 37.7 (≈ 64.3 µM) | < 1.74 | < 0.58
CC(=O)OC[C@H]1O[C@H](OC[C@@H](Cn2cc(CN(c3nc(-c4cccc([N+](=O)[O-])c4)no3)C3CCCCC3)nn2)OC(C)=O)C=C[C@@H]1OC(C)=O | – | 44.7 | 42.2 | 38.4 | 27.7 | ≥ 64 | ≥ 64 | 100 (≈ 144 µM) | > 200 | < 1.56 | –
C#CCN(c1nc(-c2cccc(Br)c2)no1)C1CCCCC1 | 17.9 | 69.1 | 39.4 | 58.6 | 65.6 | ≥ 64 | 32 (≈ 88.8 µM) | 31.8 (≈ 88.2 µM) | 53.5 (≈ 148 µM) | 0.9 | 1.67
C#Cc1ccc(-c2noc(NC3CCCCC3)n2)cc1 | 34 | 44.4 | 40.1 | 46 | 60.7 | 32 (≈ 120 µM) | 32 (≈ 120 µM) | 19.8 (≈ 74.1 µM) | 54.2 (≈ 203 µM) | 0.62 | 1.69
CC(=O)OC[C@H]1O[C@H](OC[C@@H](Cn2cc(CN(c3nc(-c4ccc([N+](=O)[O-])cc4)no3)C3CCCCC3)nn2)OC(C)=O)C=C[C@@H]1OC(C)=O | 36.3 | 47.6 | 30.6 | 28.8 | 39.1 | ≥ 64 | ≥ 64 | – | > 200 | 1.25 | –
C#CCN(c1nc(-c2ccc(Br)cc2)no1)C1CCCCC1 | – | – | – | – | – | 32 (≈ 88.8 µM) | 32 (≈ 88.8 µM) | 15.7 (≈ 43.5 µM) | 102 (≈ 283 µM) | 0.48 | 3.18
CC(=O)OC[C@H]1O[C@H](OC[C@H](Cn2cc(-c3ccc(-c4noc(NC5CCCCC5)n4)cc3)nn2)OC(C)=O)C=C[C@@H]1OC(C)=O | – | – | – | – | – | ≥ 64 | ≥ 64 | 16.3 (≈ 25.5 µM) | 79.8 (≈ 125 µM) | < 0.25 | < 1.24
CC(=O)OC[C@H]1O[C@H](OC[C@@H](Cn2cc(CN(c3nc(-c4ccc(Cl)cc4)no3)C3CCCCC3)nn2)OC(C)=O)C=C[C@@H]1OC(C)=O | – | – | – | – | – | 64 (≈ 93.1 µM) | 64 (≈ 93.1 µM) | 35.5 (≈ 51.7 µM) | 46.9 (≈ 68.3 µM) | 0.55 | 0.73
C#CCN(c1nc(-c2cccc(C)c2)no1)C1CCCCC1 | 40.2 | 94.5 | 87.7 | 29.4 | 86.5 | ≥ 64 | 32 (≈ 108 µM) | 25.9 (≈ 87.6 µM) | 44.4 (≈ 150 µM) | 0.8 | 1.38
CC(=O)OC[C@H]1O[C@H](OC[C@H](Cn2cc(COc3ccc(-c4noc(NC5CCCCC5)n4)cc3)nn2)OC(C)=O)C=C[C@@H]1OC(C)=O | – | – | – | – | – | 16 (≈ 23.9 µM) | 16 (≈ 23.9 µM) | 33.3 (≈ 49.8 µM) | 99.5 (≈ 149 µM) | 2.08 | 6.21
